Fewer inactive variants are shown than the library holds.
B1: tRNA (parent)
chain: GUUCCGUUGGCGUAAUGGUAACGCGUCUCCCUCCUAAGGAGAAGACUGCGGGUUCGAGUCCCGUACGGAACG

Variants of: B1
Test: yeast fitness relative to wild type (ratio to wild type); higher = fitter; tRNA-Arg(CCU), competitive growth, 37 C, YPD
How it was run: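 A pool of Saccharomyces cerevisiae strains, each with a tRNA-Arg(CCU) gene variant at the native genomic locus, was competed in YPD at 37°C for 24 hours across six parallel replicates. The variants had been chemically synthesised at a 3% per-site mutation rate over 69 sites, and gene amplicons before and after competition were read by 100-nucleotide paired-end sequencing. Darwinian fitness relative to wild type rested on changes in genotype frequencies. Genotypes required ≥ 100 starting reads, and estimates < 0.5 were set to 0.5.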

Variant | yeast fitness
G9C C22A G48C G63C | ≤ 0.5
G9C C31G | 0.66
G9C C31U | 0.676
G9A U28G A45C | ≤ 0.5
G9C U13A G17C | ≤ 0.5
G9A U26A A36U A40C A65U | ≤ 0.5
G9A U26A A43U | 0.616
G9C A42C | 0.684
G9C U19A A21G A43C A65G G67A | ≤ 0.5
G9C G10A G12C A45U C60A | ≤ 0.5
G9C A40U C46U | 0.511
G9C C22A C34A C55G A65G | 0.526
G9A U28A A65U | ≤ 0.5
G9C G23A C34U C66G | ≤ 0.5
G9C C34G C61U | 0.553
G9C G23C A57C | ≤ 0.5
G9A U47A | 0.796
G9C A14C G44C U64G A70C | ≤ 0.5
G9C C29U | 0.674
G9C C29U C34G G48C C62U | 0.782
G9C G23A A40C C55G A65G | ≤ 0.5
G9C A36C A37G U64C | ≤ 0.5
G9A U26G | 0.967
G9C C22G C30U | 0.648

Variant | yeast fitness
G9C C22U C33G A43U A45U C46G U54A A65U | 0.67
G9C A15G G17A C27A C31G G50A | ≤ 0.5
G9A U32A G48C | 0.531
G9C A42C G68C | 0.542
G9C A70C | 0.866
G9C U16C C30U U32G | ≤ 0.5
G9C A15C C31G A40G A43U | ≤ 0.5
G9C C31G A40C A45C G48C | 0.668
G9A U54G | 0.552
G9C G38A A57C | ≤ 0.5
G9A U28A C55U G68A | ≤ 0.5
G9C U16C C30U A65G | ≤ 0.5
G9C C11U C22G A65U | ≤ 0.5
G9C G23A A40C C55G | 0.549
G9A U19G C66U | 0.64
G9C A43C A57U G63A | ≤ 0.5
G9C C27A A70G | 0.539
G9C G56A | 0.863
G9C C27G C30G A40U C49U | ≤ 0.5
G9A U26G C55G | 0.57
G9C C24U A37C C61G | ≤ 0.5
G9C C24A C62G A69C | ≤ 0.5
G9C A14U A45U C49G C55G G67C | ≤ 0.5
G9A U28C C55G C62G | ≤ 0.5

Variant | yeast fitness
G9A U53C | 0.77
G9C C27U A40U A65G | ≤ 0.5
G9A U54C G56A | 0.661
G9C A42C C49G G68A | ≤ 0.5
G9C C31A C49G | 0.574
G9C C24G C60U U64A | ≤ 0.5
G9C A20G U26C | ≤ 0.5
G9C C55G | 0.542
G9C C24G A40U C55A | ≤ 0.5
G9C C11G C24U | ≤ 0.5
G9C A57U C60A | 0.727
G9C A21U C27U | ≤ 0.5
G9C G10C C33U G48C C55G | ≤ 0.5
G9C C22G A57C | ≤ 0.5
G9C G52A | 0.564
G9C G10C G18C C33U G44C C46U C62U | 0.599
G9C C34G A70G | ≤ 0.5
G9C C61G | 0.61
G9C C61U | 0.844
G9A U28G A40C A42G A69C | 0.963
G9C G44C C66U | 0.568
G9C | 0.853
G9C A21C A57G | ≤ 0.5
G9C G39A G68C A69C | ≤ 0.5

Variant | yeast fitness
G9C A15C A45C C49U C62G C66U | 0.591
G9A U28A C60G | ≤ 0.5
G9C A20U U28A A42U G48A | ≤ 0.5
G9C U19C | 0.764
G9A U32G C49G C55A | ≤ 0.5
G9C G68A | 0.763
G9C A65C A70U | 0.539
G9A U28C G44A G51C G58C G68C | ≤ 0.5
G9C G23A C33G | ≤ 0.5
G9C A37G | 0.623
G9C C46U C49U | 0.692
G9C C22G C61A | 0.611
G9C C22U U47C | 0.694
G9C C11G A57C A70C | ≤ 0.5
G9C C30A | 0.664
G9C C30U | 0.628
G9C C30G | 0.578
G9C G17C G18C C62U A69G | 0.629
G9C G23A C34U | 0.655
G9A U28C A70G | 0.673
G9C C30U U47A G67C | 0.559
G9A U35C A42U G63A | ≤ 0.5
G9C A14G U26A U32G | ≤ 0.5
G9C A43C C55G | ≤ 0.5

Variant | yeast fitness
G9C A14U G50C | 0.682
G9A U32C | 0.943
G9C C34U C55A A57C | ≤ 0.5
G9C A37G G41A C61G | ≤ 0.5
G9C C33A A43C | ≤ 0.5
G9C C22U G48C G51C | 0.595
G9C A36U | 0.618
G9C A36G | 0.691
G9C C27G C60U A69U | ≤ 0.5
G9C G23C C30G G44A G58C G63A A70G | ≤ 0.5
G9C C31G A40C G50C C55U C60G A69G | 0.549
G9C G41A C55U U59A A70U | ≤ 0.5
G9C A14C C22G G52A U53A | 0.503
G9C G39C G67U | ≤ 0.5
G9C C29U C55U | 0.572
G9C C29U C55G | ≤ 0.5
G9C A20U C27G C49U | 0.55
G9C C34A A57U | ≤ 0.5
G9C A45U C55G C61U | ≤ 0.5
G9C A14U C24G U35G C61G G68C | ≤ 0.5
G9C A42U U54C | ≤ 0.5
G9C A21U | 0.509
G9C A21C | 0.652
G9C A21G | 0.669

Variant | yeast fitness
G9C C31G C66A G68C | 0.553
G9A U26A U28C C55U G58A U59C | 0.555
G9A U19C G23C U59A G68C | ≤ 0.5
G9C C30A G38A A42G | 0.515
G9C C11G C24U C31U U59A | ≤ 0.5
G9C C27A C30A | ≤ 0.5
G9C C24G C33G U35A G48C C66A | ≤ 0.5
G9C C66U | 0.621
G9C C66A | ≤ 0.5
G9C A36U A40U G44A G63A A69C | ≤ 0.5
G9C U16C C66U | ≤ 0.5
G9C A14C G18A G44C A57C | ≤ 0.5
G9C G39C | 0.64
G9C C27U U47C C55U C62G A65G A69U | ≤ 0.5
G9C C31G U32G | ≤ 0.5
G9C A14U U28C U35G | 0.623
G9C A20G U35C A36G U59A C66G | ≤ 0.5
G9C C24U C34A G44C C46U G48A A69G | ≤ 0.5
G9C C22G C33G G63C A70G | 0.6
G9A U26G C46U | 0.726
G9C G10A G12C C22U A45U | ≤ 0.5
G9C C60U | 0.618
G9C C60G | 0.53
G9C C11G G58A | ≤ 0.5

Variant | yeast fitness
G9C A20C A45G C46G G50A | ≤ 0.5
G9C A14G C62U G63C A70C | ≤ 0.5
G9C G58A | 0.869
G9C G58C | 1.06
G9C A45U | 0.771
G9C A45C | 0.587
G9C G10A C29U A37U C62U G67A A70C | ≤ 0.5
G9C G39C C55G C62G A65C | ≤ 0.5
G9C G39C C61U | 0.544
G9C C34A | 0.536
G9C C34U | 0.776
G9C C34G | 0.548
G9C G44A | 0.673
G9C G51C C62G | ≤ 0.5
G9C A37G C55G C60G | 0.524
G9C C49G | 0.63
G9C C49U | 0.703
G9C C24U C30G G51A C60U A69C | ≤ 0.5
G9C C24G G41A G52A C66U | 0.602
G9C C24U C30G | ≤ 0.5
G9C C29G C34G C60G | 0.534
G9C G12C C31A A40U G67A | 0.557
G9C C27A C55U | ≤ 0.5

Source: the RNAGym collection of RNA variant scans (doi:10.1126/science.aae0568)
